The source of these data is ChEMBL document CHEMBL1139892 (J Nat Prod, 2007).

In brackets after ≈: the same amount, converted by molar mass. Where a name gives a salt, the structure may show the parent alone.

Experiment [1] relates to Mycobacterium tuberculosis. Description: Antimycobacterial activity against Mycobacterium tuberculosis H37Ra by microplate Alamar Blue assay. Type of experiment: functional. The essentials:
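M. tuberculosis H37Ra grown in Middlebrook 7H9 broth; growth read colorimetrically with Alamar Blue in microplates and reported as MIC; isoniazid and kanamycin sulfate included as reference drugs.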
On the technique in general: The colour change of resazurin is a common sign of viable cells or microbes.

Experiment [2] has as its target Prostaglandin G/H synthase 1 (Homo sapiens, UniProt P23219). Nature of the experiment: Inhibition of COX1 by radioimmunoassay method.
The nature of experiment [3]: Cytotoxicity against BC cells by colorimetric method. The format is cell-based. The following applies: Homo sapiens. In a few lines:
(§1)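 KB and BC cells were tested by the colorimetric method of Skehan and co-workers, with ellipticine as the reference compound.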

For experiment [4], the target named is T1, Prostaglandin G/H synthase 2 (Homo sapiens, UniProt P35354).
T1 sequence (P35354 whole entry): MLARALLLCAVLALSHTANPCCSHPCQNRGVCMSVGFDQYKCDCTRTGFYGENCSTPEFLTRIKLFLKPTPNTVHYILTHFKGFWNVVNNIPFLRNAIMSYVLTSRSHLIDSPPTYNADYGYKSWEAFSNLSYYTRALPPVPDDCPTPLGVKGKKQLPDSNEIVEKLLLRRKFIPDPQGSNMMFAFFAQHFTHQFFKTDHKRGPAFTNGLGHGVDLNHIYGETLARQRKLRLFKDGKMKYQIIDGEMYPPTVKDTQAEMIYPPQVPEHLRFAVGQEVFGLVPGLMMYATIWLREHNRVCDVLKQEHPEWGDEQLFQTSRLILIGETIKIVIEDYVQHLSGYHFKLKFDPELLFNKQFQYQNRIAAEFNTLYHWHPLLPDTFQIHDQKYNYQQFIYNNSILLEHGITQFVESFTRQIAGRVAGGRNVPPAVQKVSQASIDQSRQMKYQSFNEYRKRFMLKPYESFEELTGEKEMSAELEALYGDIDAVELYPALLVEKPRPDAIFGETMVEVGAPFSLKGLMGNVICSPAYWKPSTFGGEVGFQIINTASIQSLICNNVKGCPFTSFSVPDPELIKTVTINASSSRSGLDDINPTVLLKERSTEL
Description: Inhibition of COX2 by radioimmunoassay method.

For experiment [5], the system named is Candida albicans. Description: Antifungal activity against Candida albicans by colorimetric method. Type of experiment: functional, organism-based.
Experiment [6] has as its system Plasmodium falciparum. Description: Antimalarial activity against multidrug-resistant Plasmodium falciparum K1 by micro culture radioisotope technique. Type of experiment: functional, organism-based.
In experiment [7] the test system is KB. Description: Cytotoxicity against KB cells by colorimetric method. The format is cell-based. The note with it: Homo sapiens. The essentials: as §1

Sequence of Prostaglandin G/H synthase 1 (P23219 whole entry): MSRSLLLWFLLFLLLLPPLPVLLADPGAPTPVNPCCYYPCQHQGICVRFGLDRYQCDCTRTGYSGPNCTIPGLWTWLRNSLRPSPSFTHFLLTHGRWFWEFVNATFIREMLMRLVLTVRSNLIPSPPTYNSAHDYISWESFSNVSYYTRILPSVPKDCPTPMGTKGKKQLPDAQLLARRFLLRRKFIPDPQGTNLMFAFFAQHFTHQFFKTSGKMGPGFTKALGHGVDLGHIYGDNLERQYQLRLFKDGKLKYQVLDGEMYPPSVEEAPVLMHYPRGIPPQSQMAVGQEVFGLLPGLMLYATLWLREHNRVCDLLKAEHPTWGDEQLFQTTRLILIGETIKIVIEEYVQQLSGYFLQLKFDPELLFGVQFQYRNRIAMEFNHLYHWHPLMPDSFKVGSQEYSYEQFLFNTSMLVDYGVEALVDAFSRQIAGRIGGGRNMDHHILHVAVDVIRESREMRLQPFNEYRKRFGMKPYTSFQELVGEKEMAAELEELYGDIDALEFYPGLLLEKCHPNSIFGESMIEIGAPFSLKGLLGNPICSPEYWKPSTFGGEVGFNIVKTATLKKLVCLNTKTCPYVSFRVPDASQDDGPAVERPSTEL

The term MIC denotes the lowest concentration found to suppress growth. A higher MIC goes with a less susceptible organism. Consider `NC[C@H]1O[C@H](O[C@H]2[C@H](O)[C@@H](O[C@H]3O[C@H](CO)[C@@H](O)[C@H](N)[C@H]3O)[C@H](N)C[C@@H]2N)[C@H](O)[C@@H](O)[C@@H]1O` [KANAMYCIN SULFATE], for which it took 3.43 µM to inhibit growth in experiment [1] (MIC).
As usually defined, the IC50 is the midpoint of a concentration-inhibition curve. Read a high IC50 as weaker potency in that assay. For the compound `Oc1cc(O)cc(CCc2ccccc2)c1` [DIHYDROPINOSYLVIN], the half-maximal inhibitory concentration (IC50) in experiment [2] was above 46.7 µM; in experiment [3], above 93.4 µM; in experiment [4], above 46.7 µM; in experiment [5], above 234 µM; in experiment [6], above 93.4 µM; in experiment [7], above 93.4 µM. In experiment [1], this compound displayed an MIC of 117 µM (≈ 25 µg/mL).
In the case of `Cc1c2ccncc2c(C)c2c1[nH]c1ccccc12` [ELLIPTECINE], the 50% inhibitory concentration (IC50) in experiment [3] came out at 6.1 µM; in experiment [7], 5.3 µM.
Regarding `COc1cc(CCc2ccccc2O)cc(OC)c1`, the concentration for half-maximal inhibition (IC50) in experiment [3] is above 77.5 µM; in experiment [5], 49.6 µM; in experiment [6], above 77.5 µM; in experiment [7], above 77.5 µM. For the same compound, the MIC in experiment [1] stood at 194 µM (≈ 50 µg/mL).
On to `COc1c(C)c(OC)c2c(c1O)CCc1c(O)cccc1O2` [BAUHINOXEPIN E], for which the IC50 in experiment [2] was above 33.1 µM; in experiment [3], above 66.2 µM; in experiment [4] it was above 33.1 µM; in experiment [5], above 166 µM; in experiment [6] it was above 66.2 µM; in experiment [7], above 66.2 µM. Also, the MIC in experiment [1] was found to be 331 µM (≈ 100 µg/mL).
Turning to `COC1=C(C)C(=O)C2=C(CCc3c(O)cccc3O2)C1=O` [BAUHINOXEPIN H], the IC50 in experiment [2] is above 34.9 µM; in experiment [3] it was 11.5 µM; in experiment [4] it was above 34.9 µM; in experiment [5], above 175 µM; in experiment [7], 15.7 µM. In addition, inhibition of growth in experiment [1] (MIC) required 87.4 µM (≈ 25 µg/mL).
With `COc1c(O)c(C)c(OC)c2c1CCc1c(O)cccc1O2` [BAUHINOXEPIN F], the IC50 in experiment [2] is above 33.1 µM; in experiment [3], 27.4 µM; in experiment [4], 6.9 µM; in experiment [5] it was 77.8 µM; in experiment [6], above 66.2 µM; in experiment [7], 29.4 µM. In experiment [1], this compound came in with an MIC of 662 µM (≈ 200 µg/mL).
With `COc1cc2c(c(O)c1C)Oc1cccc(O)c1CC2` [BAUHINOXEPIN C], the IC50 was 32.3 µM in experiment [3], 79.4 µM in experiment [5], above 73.5 µM in experiment [6] and 44.8 µM in experiment [7]. In experiment [1], the MIC amounted to 184 µM (≈ 50 µg/mL).
For `Cc1c(O)cc2c(c1O)C(=O)C[C@@H](c1ccccc1)O2`, in that order: above 74 µM, above 185 µM, above 74 µM, above 74 µM and above 741 µM.
For `COc1cc(CCc2ccccc2O)cc(O)c1C` [BAUHINOL E], in that order: above 77.5 µM, above 194 µM, above 77.5 µM, above 77.5 µM and 194 µM (≈ 50 µg/mL).
For `COc1cc(OC)c(O)c([C@@H]2Cc3ccccc3O2)c1` [BAUHIBENZOFURIN A], in that order: above 73.5 µM, 130 µM, above 73.5 µM, above 73.5 µM and 368 µM (≈ 100 µg/mL).
Consider `C[C@H]1[C@@H](O)O[C@@H]2O[C@@]3(C)CC[C@H]4[C@H](C)CC[C@@H]1[C@@]24OO3` [ARTENIMOL], for which half-maximal inhibition in experiment [6] (IC50) was put at 0.0042 µM.
As for `COc1c(C)c(O)cc2c1Oc1cccc(O)c1CC2` [BAUHINOXEPIN D], the IC50 in experiment [3] was 45.5 µM; in experiment [5], above 184 µM; in experiment [6], above 73.5 µM; in experiment [7], 41.5 µM. In experiment [1], this compound returned a minimum inhibitory concentration (MIC) of 184 µM (≈ 50 µg/mL).
For `COc1cc(CCc2ccccc2O)c(O)c(OC)c1` the same measures were above 72.9 µM, above 182 µM, above 72.9 µM, above 72.9 µM and 91.2 µM (≈ 25 µg/mL).
For `COc1c(C)c(O)cc2c1Oc1ccccc1C(O)C2` (configuration not stated) [BAUHINOXEPIN G] the same measures were above 73.5 µM, above 184 µM, above 73.5 µM, above 73.5 µM and 91.9 µM (≈ 25 µg/mL).
For `COC1=CC(=O)C2=C(CCc3ccccc3O2)C1=O` [BAUHINOXEPIN J], in that order: 12.1 µM, above 195 µM, 5.8 µM, 10.5 µM and 24.4 µM (≈ 6.25 µg/mL).
In turn, `C[C@@H]1[C@H](O)[C@@H](C)/C=C/C=C/C=C/C=C/C=C/C=C/C=C/[C@H](O[C@@H]2O[C@H](C)[C@@H](O)[C@H](N)[C@@H]2O)C[C@@H]2O[C@](O)(C[C@@H](O)C[C@@H](O)[C@H](O)CC[C@@H](O)C[C@@H](O)CC(=O)O[C@H]1C)C[C@H](O)[C@H]2C(=O)O` [AMPHOTERICIN B] returned a concentration for half-maximal inhibition (IC50) in experiment [5] of 0.04 µM.
As for `Cc1c(O)c(C)c2c(c1O)C(=O)C[C@@H](c1ccccc1)O2` [DEMETHOXYMATTEUCINOL], the half-maximal inhibitory concentration (IC50) in experiment [3] is above 70.4 µM; in experiment [5], above 176 µM; in experiment [6], 9.5 µM; in experiment [7], above 70.4 µM. The same compound yielded an MIC in experiment [1] above 704 µM.
Turning to `COc1cc(O)cc(CCc2ccccc2O)c1` [BATATASIN IV], the IC50 in experiment [2] is above 40.9 µM; in experiment [3] it was above 81.8 µM; in experiment [4], above 40.9 µM; in experiment [5], above 205 µM; in experiment [6] it was above 81.8 µM; in experiment [7] it was above 81.8 µM. Moreover, the minimal inhibitory concentration (MIC) in experiment [1] came to 205 µM (≈ 50 µg/mL).
In experiment [1], `NNC(=O)c1ccncc1` [ISONIAZID] had a minimal inhibitory concentration (MIC) of 0.29 µM (≈ 0.0398 µg/mL).
In the case of `COc1cc(O)cc(CCc2ccccc2)c1`, the IC50 in experiment [3] was 72.3 µM; in experiment [5] it was 68.4 µM; in experiment [6], above 87.7 µM; in experiment [7], 51.7 µM. This compound also showed an MIC in experiment [1] of 219 µM (≈ 50 µg/mL).
`COC1=C(C)C(=O)C2=C(CCc3cc(O)ccc3O2)C1=O` [BAUHINOXEPIN I]: the half-maximal inhibitory concentration (IC50) was above 34.9 µM in experiment [2]; 41.9 µM in experiment [3]; 10.1 µM in experiment [4]; above 175 µM in experiment [5]; 10.5 µM in experiment [6]; 38.8 µM in experiment [7]. The same compound came in with an MIC in experiment [1] of 175 µM (≈ 50 µg/mL).
